This is one part of a sample in which hits are shown more often than they occur.
PTEN del growth: growth suppressors of cells with PTEN tumor suppressor deletion; HCT116 PTEN-null viability, CellTiter-Glo, 60 h; stronger effect = lower value; viability, % at 10 µM; actives 1.2% (n = 140,000); AID 827;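 active = viability at or below a set limit, 4 SD under the median of all tested compounds, cut at about 3.7% in these data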;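 note: PTEN knockout HCT116 line with beta catenin targeted HCT116 as companion control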
PTK2B oligo ant: blocks oligomerization of human Pyk2 in cells | Q293 cells, Pyk2 FERM NanoBiT luminescence; stronger effect = lower value | z-score (the deposit names both 25 µM and 10 µM) | actives 0.83% (n = 99,000) | AID 1347419;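 active = Z-score of -3 or lower, scaled per plate to the spread of control and sample wells; inactive = z-score above -3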;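 note: negative z-score means lost luminescence so less FERM oligomerization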
Target sequence (Q14289 whole entry, looked up): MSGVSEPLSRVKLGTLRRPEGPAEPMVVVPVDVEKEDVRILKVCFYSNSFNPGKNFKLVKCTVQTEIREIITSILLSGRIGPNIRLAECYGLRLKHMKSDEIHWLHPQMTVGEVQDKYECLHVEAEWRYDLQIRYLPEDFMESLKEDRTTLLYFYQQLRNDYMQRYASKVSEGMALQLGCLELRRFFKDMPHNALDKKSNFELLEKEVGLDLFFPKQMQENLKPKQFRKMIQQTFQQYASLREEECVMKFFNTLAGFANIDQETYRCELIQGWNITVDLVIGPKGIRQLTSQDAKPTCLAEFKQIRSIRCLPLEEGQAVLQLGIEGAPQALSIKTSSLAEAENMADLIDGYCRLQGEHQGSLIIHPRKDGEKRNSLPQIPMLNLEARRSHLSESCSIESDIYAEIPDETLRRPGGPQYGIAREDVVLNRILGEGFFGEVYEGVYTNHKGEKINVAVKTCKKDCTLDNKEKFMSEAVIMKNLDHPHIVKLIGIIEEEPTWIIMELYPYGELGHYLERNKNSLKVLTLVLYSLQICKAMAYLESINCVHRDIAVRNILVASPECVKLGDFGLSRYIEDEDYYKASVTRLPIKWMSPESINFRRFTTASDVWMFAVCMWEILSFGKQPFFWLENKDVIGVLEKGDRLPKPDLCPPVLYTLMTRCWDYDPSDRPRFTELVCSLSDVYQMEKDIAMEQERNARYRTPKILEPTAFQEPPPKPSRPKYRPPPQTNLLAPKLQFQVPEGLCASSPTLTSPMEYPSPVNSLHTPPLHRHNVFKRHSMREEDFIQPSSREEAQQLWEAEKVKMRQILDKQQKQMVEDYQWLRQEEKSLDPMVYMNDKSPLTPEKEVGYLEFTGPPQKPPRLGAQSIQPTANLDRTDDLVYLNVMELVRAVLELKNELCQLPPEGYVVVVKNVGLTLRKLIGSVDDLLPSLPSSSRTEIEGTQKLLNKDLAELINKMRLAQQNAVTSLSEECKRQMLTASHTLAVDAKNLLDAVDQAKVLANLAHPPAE
H69AR inhibit: growth inhibitors of human H69AR lung tumor cells | H69AR lung tumor viability, ATP luminescence, 72 h; stronger effect = lower value | viability, % at 10 µM | actives 6% (n = 85,000);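 active = viability at or below 40%; inactive = viability above 40%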;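 note: multidrug resistant small cell line overexpressing MRP-1 efflux transporter; 100% = mean luminescence of untreated control wells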
HUVEC inhibit: human endothelial cell proliferation inhibition; actives 1.1% (n = 86,000); HUVEC proliferation, CellTiter-Glo luminescence, 72 h; stronger effect = lower value; viability, % at 10 µM (by protocol);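 active = viability at or below 30%; inactive = viability above 30%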;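 note: 100% = median luminescence of DMSO-only cell control wells on each plate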
HCT116 bCat-KO: beta-catenin-lacking colon tumor cell growth suppression; HCT116 beta-catenin knockout viability, CellTiter-Glo, 60 h; stronger effect = lower value; viability, % at 10 µM; actives 1.5% (n = 140,000); AID 818;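 active = viability at or under a set limit, the compound median less 4 SD, cut at about 6% in these data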;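 note: 0% = Hyamine 1622 control at 20 µM and 100% = untreated cell control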
Lung fibro prol: blocks proliferation of human lung fibroblasts; viability, % at 10 µM; actives 1.1% (n = 85,000); LL 47 human lung fibroblast viability, ATP luminescence; stronger effect = lower value; AID 719;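 active = viability at or below 50% in the single dose screen; inactive = viability above 50%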;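 note: compound exposure lasted 72 h before the ATP readout; 100% = median luminescence of untreated cell-only wells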
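Test system: LL 47 human lung fibroblasts / Quantity: 1,150 cells in each well / Medium: IMEM growth medium with 15% fetal bovine serum / Incubation: 72 h compound exposure at 37 °C after overnight plating / Detection: CellTiter-Glo luminescence measuring cellular ATP / Read-out: % viability versus median cells-only luminescence / Benchmarks: cell-only wells, no compound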
An asterisk follows results filed as active; . = not tested or not shown.

SMILES | PTEN del growth | PTK2B oligo ant | H69AR inhibit | HUVEC inhibit | HCT116 bCat-KO | Lung fibro prol
OC(COC(c1ccc(Cl)cc1)c1ccc(Cl)cc1)CN1CCCC1 (stereo unspecified) | 13 | -0.47 | 25* | 71 | 9 | 88
Cc1ccc(C)n1-c1ccc(NC(=O)c2ccccc2)cc1 | 19 | . | . | . | 18 | .
CCOC(=O)C1CCN(C(=O)Nc2ccc3nc(-c4ccco4)c(-c4ccco4)nc3c2)CC1 | 77 | -1.2 | 38* | 75 | 76 | 93
O=C(Nc1cc([N+](=O)[O-])ccc1Cl)C(Sc1ccccc1)c1ccccc1 (stereo unspecified) | 71 | . | . | . | 82 | .
CCOc1ccccc1Nc1nc(-c2sc(NC(=O)c3ccccc3)nc2C)cs1 | 74 | . | . | . | 86 | .
C1CCN(c2nc(N3CCCC3)nc(N3CCNCC3)n2)C1 | 51 | . | 6.0* | 90 | 62 | 86
CCCCCn1c(=N)n(CC(O)COc2ccccc2OC)c2ccccc21 (stereo unspecified) | 4 | . | . | . | 2.6* | .
Cc1ccc(Cn2c(=N)n(CC(O)c3ccco3)c3ccccc32)cc1 (stereo unspecified) | 58 | 1.5 | 73 | 92 | 62 | 90
CCCCNC(=O)C1CCN(c2nc(OC)nc(OC)n2)CC1 | 110 | 1.1 | 88 | 106 | 86 | 102
Cc1ccc2[nH]c(=O)c(CN(Cc3ccco3)S(=O)(=O)c3c(C)ccc4nsnc34)cc2c1 | 18 | 1 | 94 | 82 | 34 | 95
Cc1ccc2c(C)c(C(=O)N(Cc3cccs3)C3CCS(=O)(=O)C3)oc2c1 (stereo unspecified) | 78 | -0.42 | 81 | 74 | 82 | 90
CCc1ccc(-c2nc(CN3CCC(C(=O)NCCN(CC)c4ccccc4)CC3)c(C)o2)cc1 | 1.7* | -1.3 | 1.6* | 2.3* | 1.9* | 17*
O=C(NCC1(c2ccccc2)CCCC1)c1cccc(Br)c1 | 80 | -1.4 | . | . | 80 | .
Cc1cc2c(N)cccc2nn1 | 101 | -0.58 | 94 | 104 | 97 | 108
O=C(c1cc([N+](=O)[O-])cc([N+](=O)[O-])c1)N1CCOCC1 | 92 | . | . | . | 94 | .
COc1cc2nc(NCC3CCCO3)n3nc(-c4cccnc4)nc3c2cc1OC (stereo unspecified) | 88 | -0.51 | 21* | 71 | 83 | 87
CC1=C(C)/C(=N/OC(=O)c2cccc([N+](=O)[O-])c2)C=CC1=O | 1.7* | -0.46 | 11* | 88 | 1.6* | 89
CSc1ccc(/C=N/NC(=O)c2cccc(O)c2)cc1 | 46 | 0.37 | . | . | 37 | .
C/C(N)=C(/C#N)C(=O)CSc1nnc(COc2cc(C)ccc2C)o1 | 58 | 0.65 | 65 | 100 | 52 | 97
Cn1c(=O)c2c(nc(OCc3ccc4c(c3)OCO4)n2Cc2ccccc2Cl)n(C)c1=O | 96 | -0.05 | . | . | 101 | .
Oc1c(C(c2cccs2)N2CCN(c3ccccc3)CC2)ccc2cccnc12 (stereo unspecified) | 5 | . | . | . | 3.0* | .
O=c1[nH]c(CN2CCN(S(=O)(=O)c3ccccc3C(F)(F)F)CC2)nc2sc3c(c12)CCCC3 | 91 | . | . | . | 89 | .
C=CCNC(=O)C1CC(=O)N(c2ccc(OCC(=O)Nc3cccc(OC)c3)cc2)C1 (stereo unspecified) | 98 | 0.43 | 99 | 93 | 96 | 104
COC(=O)C1=C(C)N(Cc2ccco2)C(=O)N[C@@H]1c1cccc(C(F)(F)F)c1 | 0.7* | . | . | . | 0.7* | .
O=C(CSc1ncnc2c1nnn2-c1ccc(F)cc1)N1CCN(c2ccccc2)CC1 | . | . | 27* | 89 | . | 98
SMILES | PTEN del growth | PTK2B oligo ant | H69AR inhibit | HUVEC inhibit | HCT116 bCat-KO | Lung fibro prol
Cc1nc(SCC(=O)c2c(C)[nH]c3ccccc23)c2c(=O)n(C)c(=O)n(CC(C)C)c2n1 | . | . | 39* | 83 | . | 96
Cc1cc(C)c(C)c(S(=O)(=O)N2CCN(C(=O)c3cc(=O)[nH]c4ccccc34)CC2)c1C | 34 | -2.3 | 12* | 65 | 40 | 92
COCc1c(C(=O)OCC(=O)NCCN2C(=O)CSC2=O)oc2ccccc12 | 87 | . | . | . | 98 | .
Cc1cc(Cl)ccc1OCCCC(=O)NC1CCN(C)CC1 | 97 | 1.4 | 91 | 107 | 93 | 102
Cc1ccc(-n2nnnc2Sc2ccc(S(=O)(=O)NCCN(C)C)cc2[N+](=O)[O-])cc1 | 1.6* | . | . | . | 1.7* | .
COC(=O)C1=C(C(=O)OC)SC(=C2C(=S)C(C)(C)N(C(=O)C(C)C)c3ccccc32)S1 | 76 | -2.4 | 74 | 86 | 78 | 89
Cc1ccc(C(=O)Oc2oc(-c3ccco3)nc2C=Nc2ccc(Cl)cc2)cc1 | 101 | 0.69 | 50 | 69 | 96 | 100
O=C(CSc1nc2cc([N+](=O)[O-])ccc2n1-c1ccc(F)cc1)NC1CCS(=O)(=O)C1 (stereo unspecified) | 87 | 1.4 | . | . | 83 | .
Cc1onc(-c2ccccc2Cl)c1C(=O)N1CCN(c2ccccc2)CC1 | 65 | 0.18 | 20* | 99 | 70 | 93
Cc1ccc(S(=O)(=O)N2CCCN(S(=O)(=O)c3ccc(C(F)(F)F)cc3)CC2)cc1 | 18 | 0.24 | 48 | 60 | 10 | 49*
COC(=O)c1cc(=O)n(Cc2ccc(OC)c(OC)c2)c(=Nc2ccc(F)cc2)s1 | 2.0* | . | 1.9* | 17* | 2.0* | 12*
O=C(NNc1ccc([N+](=O)[O-])cc1)C12CC3CC(CC(C3)C1)C2 | 86 | 0.22 | . | . | 91 | .
Nc1c(C(=O)NC2CCCCC2)c2nc3ccccc3nc2n1/N=C/c1ccco1 | . | . | 26* | 50 | . | 76
O=C(CN1C(=O)c2ccccc2S1(=O)=O)c1ccccc1 | 97 | 0.58 | 100 | 101 | 95 | 95
CCCCc1cc(=O)oc2cc(C)cc(O)c12 | 17 | -2.5 | 10* | 48 | 5.1* | 56
CCOC(=O)c1ccc(Nc2cc(C)nc(C)c2C(=O)OCC)cc1 | 79 | -1.8 | 90 | 89 | 78 | 93
COCCN1C=C(C(=O)OC)C(c2ccc(OC)c(OC)c2)C(C(=O)OC)=C1 | 103 | -0.01 | 96 | 101 | 112 | 94
COCCn1c(-c2ccccc2)nc2c(c(=O)c3ccccc3n2C)c1=O | 93 | . | . | . | 72 | .
O=C(Oc1oc(-c2ccco2)nc1C=Nc1ccccc1)c1ccco1 | 95 | -0.09 | 39* | 87 | 101 | 86
Cc1oc(-c2ccc(Cl)cc2)nc1CN1CCC(C(=O)NCc2cccs2)CC1 | 66 | 0.49 | 94 | 56 | 68 | 105
Cc1cc2ncn(/N=C/c3ccc([N+](=O)[O-])s3)c2cc1C | 1.2* | . | . | . | 1.5* | .
CCN1C(=O)/C(=C/c2nc3ccccc3c(=O)n2-c2ccccc2)c2ccccc21 | 31 | -3.2* | . | . | 42 | .
CCOC(=O)c1c(-c2ccccc2)oc2cc(CN(C)C)c(O)c(CN(C)C)c12 | . | -1.5 | 10* | 9.3* | . | 94
Cc1cc(C)nc(-n2nc(C)cc2NC(=O)CN2CCc3ccccc3C2)n1 | 2.7* | -0.99 | 6.4* | 82 | 5.1* | 83
COc1cc2c(C(=O)NCc3ccc4c(c3)OCO4)cn(CC(C)C)c(=O)c2cc1OC | 83 | -0.77 | 85 | 68 | 85 | 42*
CN(C)/C=C1/C(=O)N(c2ccc([N+](=O)[O-])cc2)N=C1c1ccccc1 | 86 | . | . | . | 98 | .
CCOc1ccc(S(=O)(=O)Nc2ccc(O)c(Sc3ncn[nH]3)c2)cc1 | 87 | 1.3 | 95 | 103 | 96 | 98
CCOc1ccccc1C1CC(=O)NC2=C1C(=O)CCC2 (stereo unspecified) | 28 | -0.06 | 23* | 64 | 29 | 81

From PubChem
